This note sets out measurements from ChEMBL document CHEMBL1148331, “Aziridinyldinitrobenzamides: synthesis and structure-activity relationships for activation by E. coli nitroreductase” (J Med Chem, 2004).

The subject of data set [1] is SK-OV-3. Nature of the data set: Growth inhibitory potency against NTR-Transfected (nitroreductase) human ovarian cell line known as SKOV3-NTR neo cell line. In kind it is functional, cell-based. The method, boiled down: (§1)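 Log-phase cells were seeded in αMEM with 5% FBS at 50–800 cells/well and grown for 18 h. Prodrug was added from DMSO stock diluted in medium and left for 18 h, then washed out. Regrowth lasted 3 days for V79 and EMT6 lines and 4 days for WiDr and Skov3 lines. Cell density was read by sulforhodamine B staining. IC50 was interpolated as 50% of control absorbance on the same plate. Ratio = IC50 of parental (NTR-ve) line / IC50 of NTR-transfected line.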

Data set [2] concerns Mus musculus. Put plainly: In vivo activity against WiDr-nitroreductase tumors in mice at a dose of 1000 (umol/kg); 1/7. In kind it is functional.
Data set [3] deals with Mus musculus. Nature of the data set: In vivo activity against WiDr-nitroreductase tumors in mice at a dose of 1000 (umol/kg); 2/7. In kind it is functional.
For another data set, the system named is WiDr-NTR. Nature of the data set: Growth inhibitory potency against NTR-Transfected (nitroreductase) human colon cell line known as WiDr-NTRneo cell line. It is filed as functional, cell-based. The method, boiled down: as §1
The subject of data set [4] is WiDr. Nature of the data set: Effective concentration of 10% cell survival for targets in WiDr MCL (multicellular layer) cocultures. It is filed as functional, Homo sapiens. The method, boiled down:
(§2)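 WiDr multicellular layers were grown on collagen-coated inserts for 6 days. Cocultures held 10% WiDr-NTRneo activators and 90% WiDr targets; the other layers held targets only. Layers were exposed to prodrug over a range of concentrations for 5 h at 37 °C, stirred, under 5% CO2/95% O2. Cells were plated clonogenically, with activators selected in 0.3 mg/mL G418. After 14 days, colonies of more than 50 cells were counted and the concentration giving 10% survival was derived.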

In data set [5] the test system is EMT6. Put plainly: Ratio of growth inhibition of NTR-transfected mouse mammary cell line to that of parental cell line (IC50 (NTR-)/IC50 (NTR+). It is filed as functional. The method, boiled down:
as §1

For data set [6], the system named is EMT6. Put plainly: Growth inhibitory potency against NTR-Transfected (nitroreductase) mouse mammary cell line known as EMT6-NTRpuro cell line. In kind it is functional, cell-based. The method, boiled down:
as §1

For data set [7], the system named is SK-OV-3. Nature of the data set: Ratio of growth inhibition of NTR-transfected human ovarian cell line to that of parental cell line (IC50 (NTR-)/IC50 (NTR+). In kind it is functional. In outline:
as §1

For data set [8], the system named is V79. Put plainly: Effective concentration of 10% cell survival for targets in V79 MCL (multicellular layer) cocultures. In kind it is functional, Cricetulus griseus. In outline:
(§3)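 V79 multicellular layers were grown on collagen-coated microporous inserts for 3 days, stirred, under 5% CO2/air. Cocultures held 3% V79-NTRpuro activators and 97% V79oua targets; the other layers held targets only. Layers were exposed to prodrug over a concentration range for 5 h at 37 °C under 5% CO2/95% O2. Cells were then plated clonogenically in 1 mM ouabain (targets) or 15 µM puromycin (activators). After 6 days, colonies of more than 50 cells were counted and the concentration giving 10% survival was taken.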

The nature of data set [9]: Solubility in culture medium. In kind it is physicochemical. The method, boiled down:
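Solubility limit (mM) determined in cell culture medium.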

For data set [10], the system named is V79. Nature of the data set: Growth inhibitory potency against NTR-Transfected (nitroreductase) chinese hamster fibroblast known as V79-NTRpuro cell line. The conditions noted are these: Cricetulus griseus. In kind it is functional, cell-based. In outline:
as §1

Data set [11] concerns V79. Put plainly: Effective concentration of 10% cell survival for activators in V79 MCL (multicellular layer) cocultures. In kind it is functional, Cricetulus griseus. The method, boiled down: as §3
Data set [12] in a line: Partition coefficient (logP). In kind it is physicochemical. The conditions noted are these: octanol/water; read-out: logP. In outline: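 Partition measured between n-octanol and water.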
Data set [13] in a line: Ratio of growth inhibition of NTR-transfected human colon cell line to that of parental cell line (IC50 (NTR-)/IC50 (NTR+). It is filed as functional. The method, boiled down:
as §1

The subject of data set [14] is WiDr. Put plainly: Effective concentration of 10% cell survival for targets in WiDr MCL (multicellular layer) grown from targets. It is filed as functional, Homo sapiens. The method, boiled down: as §2
In data set [15] the test system is WiDr. Put plainly: Effective concentration of 10% cell survival for activators in WiDr MCL (multicellular layer) cocultures. It is filed as functional, Homo sapiens. The method, boiled down: as §2
Data set [16] deals with V79. Nature of the data set: Effective concentration of 10% cell survival for targets in V79 MCL (multicellular layer) grown from targets. It is filed as functional, Cricetulus griseus. The method, boiled down:
as §3

The subject of data set [17] is Mus musculus. Put plainly: In vivo median growth delay against CD-1 nude mice bearing WiDr-nitroreductase tumors at a dose 1000 (umol/kg). It is filed as functional.
In data set [18] the test system is Mus musculus. Put plainly: In vivo activity against WiDr-nitroreductase tumors in mice at a dose of 178 (umol/kg); 4/7. In kind it is functional.
Data set [19] has as its system Mus musculus. Nature of the data set: In vivo median growth delay against CD-1 nude mice bearing WiDr-nitroreductase tumors at a dose 178 (umol/kg). In kind it is functional.
For data set [20], the system named is Mus musculus. Nature of the data set: In vivo activity against WiDr-nitroreductase tumors in mice at a dose of 178 (umol/kg); 0/3. It is filed as functional.
In data set [21] the test system is Mus musculus. Put plainly: In vivo activity against WiDr-nitroreductase tumors in mice at a dose of 1000 (umol/kg); 0/6. In kind it is functional.

≈ marks a conversion by molar mass, not a printed value.

As for `O=C(NCC(O)CO)c1cc(N2CC2)c([N+](=O)[O-])cc1[N+](=O)[O-]` (configuration not stated), the IC50 in the data set with SK-OV-3 [1] was 2.3 µM; in the data set with WiDr-NTR, 3.7 µM; in the data set with EMT6 [6] it was 1.1 µM; with V79 [10] it was 0.71 µM. The Deaths with Mus musculus [2] came out at 1. The Cures in the data set with Mus musculus [3] is given as 2. Also, the Tc with WiDr [4] was determined as 320 µM; in the data set on V79 [8], 840 µM. The Ratio amounted to 86.5 in the data set with EMT6 [5], 83.7 with SK-OV-3 [7] and 49 in data set [13]. The same compound displayed a solubility in data set [9] of 22000 µM (≈ 7180 µg/mL). In addition, the Ac in the data set on V79 [11] amounted to 26 µM; with WiDr [15], 28 µM. In data set [12], the logP was -1.04. Besides, the values for the T in the data set with WiDr [14] and with V79 [16] were 540 µM and 1595 µM, respectively. In the data set on Mus musculus [17], this compound came in with a Growth delay of more than 86 days.

For the compound `O=C(NCCN1CCOCC1)c1cc([N+](=O)[O-])cc([N+](=O)[O-])c1N1CC1`, the IC50 with SK-OV-3 [1] is 11 µM; in the data set with WiDr-NTR, 18 µM; with EMT6 [6] it was 3.4 µM; in the data set with V79 [10] it was 7.3 µM. The compound further registered a Deaths in the data set with Mus musculus [18] of 4. Also, the Growth delay in the data set on Mus musculus [19] was -1 days. The results for the Ratio (in the data set on EMT6 [5]; in the data set with SK-OV-3 [7]; in data set [13]) were 177, more than 72 and 32, respectively. Also, the concentration in solution in [9] (solubility) came to 350 µM (≈ 128 µg/mL). For the same compound, the logP in data set [12] was 0.11. In the data set on Mus musculus [20], this compound yielded a Cures of 0.

On to `O=C(NCC(O)CO)c1cc([N+](=O)[O-])cc([N+](=O)[O-])c1N1CC1` (configuration not stated), for which the IC50 in the data set with SK-OV-3 [1] was 7.3 µM; with WiDr-NTR it was 12.5 µM; with EMT6 [6] it was 4.4 µM; with V79 [10] it was 6.1 µM. Besides, the Deaths with Mus musculus [2] is listed as 1. Further, the Cures in the data set on Mus musculus [21] came out at 0. Besides, the Ratio in the data set on EMT6 [5] stood at 252; in the data set on SK-OV-3 [7], 185; in [13], 71. This compound also yielded a solubility in data set [9] of 2500 µM (≈ 816 µg/mL). For the same compound, the logP in [12] was -0.15. In addition, the Growth delay in the data set on Mus musculus [17] was 8 days.

The term IC50 denotes the concentration at which inhibition is half-maximal. In general, solubility refers to the dissolved amount per volume that the medium holds. Low readings indicate little dissolved substance, high ones much dissolved substance. As a reminder, the logP is a log measure of how a compound divides between an organic and an aqueous phase.
